Active and inactive are the calls of the source. The calls are words filed in the database; no cut-off is given here.
Columns and labels:
Nucleic Acid [1] = assay: Binding affinity to DNA (unknown origin) assessed as DNA intercalation by UV-visible spectrophotometry in presence of Cu2+; type: nucleic-acid assay
[2] = Cytostatic activity against human CEM-DNR cells after 72 hrs by MTT assay; type: functional, cell-based
Summary of the method: (§1)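 Cells were seeded at 25,000–30,000 per well and pre-incubated for 24 h at 37°C in 5% CO2. Four-fold compound dilutions were added in duplicate and incubated for 72 h. MTT was added for 1–4 h, and formazan was dissolved in 10% aq SDS (pH 5.5) overnight at 37°C. OD was read at 540 nm. IC50 came from dose-response curves, mean ± SD of eight independent experiments.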

Escherichia coli [3] = assay: Antimicrobial activity against multidrug-resistant Escherichia coli C/16702 up to 200 uM after 24 to 48 hrs by broth microdilution method; type: functional, organism-based
BJ [4] = assay: Selectivity index, ratio of IC50 for human BJ cells to IC50 for human p53-/- HCT116 cells; type: functional
[5] = Cytostatic activity against human K562-TAX cells after 72 hrs by MTT assay; type: functional, cell-based; summary of the method: as §1
HCT-116 [6] = assay: Selectivity index, ratio of IC50 for human MRC5 cells to IC50 for human HCT116 cells; type: functional
K562 = assay: Selectivity index, ratio of IC50 for human MRC5 cells to IC50 for human K562 cells; type: functional
CCRF-CEM [7] = assay: Induction of apoptosis in human CCRF-CEM cells assessed as inhibition of DNA synthesis at IC50 after 24 hrs by propidium iodide/BrdU staining by flow cytometry; type: functional; parameters: scale not given: the % may be the effect or the level left
[8] = Cytostatic activity against human p53-/- HCT116 cells after 72 hrs by MTT assay; type: functional, cell-based; details: HCT-116, 72 h; summary of the method: as §1
CCRF-CEM [9] = assay: Induction of apoptosis in human CCRF-CEM cells assessed as inhibition of RNA synthesis at IC50 after 24 hrs by propidium iodide/BrU staining by flow cytometry; type: functional; parameters: scale not given: the % may be the effect or the level left
CCRF-CEM [10] = assay: Cell cycle arrest in human CCRF-CEM cells assessed as accumulation at S phase at IC50 after 24 hrs by propidium iodide staining-based flow cytometry; type: functional
Summary of the method: (§2)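 Cells were then fixed in 70% ethanol, washed in hypotonic citrate buffer, treated with RNase (50 µg/mL) and stained with propidium iodide. Flow cytometry used a 488 nm laser. Apoptosis was scored as the percentage of particles with propidium content below G0/G1.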

CCRF-CEM [11] = assay: Cell cycle arrest in human CCRF-CEM cells assessed as accumulation at G2/M phase at 5 times IC50 after 24 hrs by propidium iodide staining-based flow cytometry; type: functional; summary of the method: as §2
[12] = Metal chelating activity of the compound assessed as formation of Mg2+ complex by UV-vis spectrometry; type: physicochemical
CCRF-CEM [13] = assay: Induction of apoptosis in human CCRF-CEM cells assessed as mitotic cells at IC50 after 24 hrs by pH3Ser10+ labeling-based flow cytometry; type: functional
BJ [14] = assay: Selectivity index, ratio of IC50 for human BJ cells to IC50 for human CCRF-CEM cells; type: functional; details: pooled result: one value given for 2 cell lines, strains, targets or settings
Nucleic Acid [15] = assay: Binding affinity to DNA (unknown origin) assessed as DNA intercalation by UV-visible spectrophotometry; type: nucleic-acid assay
Pseudomonas aeruginosa = assay: Antimicrobial activity against Pseudomonas aeruginosa CCM 395 up to 200 uM after 24 to 48 hrs by broth microdilution method; type: functional, organism-based
A549 [16] = assay: Cytostatic activity against human A549 cells after 72 hrs by MTT assay; type: functional, cell-based; details: A549, 72 h; summary of the method: as §1
A549 [17] = assay: Selectivity index, ratio of IC50 for human BJ cells to IC50 for human A549 cells; type: functional
MRC5 [18] = assay: Selectivity index, ratio of IC50 for human MRC5 cells to IC50 for human K562-TAX cells; type: functional
CEM-DNR = assay: Selectivity index, ratio of IC50 for human MRC5 cells to IC50 for human CEM-DNR cells; type: functional
Enterococcus faecalis = assay: Antimicrobial activity against Enterococcus faecalis CCM 4224 up to 200 uM after 24 to 48 hrs by broth microdilution method; type: functional, organism-based
Escherichia coli [19] = assay: Antimicrobial activity against Escherichia coli CCM 3954 up to 200 uM after 24 to 48 hrs by broth microdilution method; type: functional, organism-based
CCRF-CEM [20] = assay: Induction of apoptosis in human CCRF-CEM cells assessed as mitotic cells at 5 times IC50 after 24 hrs by pH3Ser10+ labeling-based flow cytometry; type: functional
HCT-116 [21] = assay: Selectivity index, ratio of IC50 for human MRC5 cells to IC50 for human p53-/- HCT116 cells; type: functional
Staphylococcus aureus [22] = assay: Antimicrobial activity against Staphylococcus aureus CCM 3953 up to 200 uM after 24 to 48 hrs by broth microdilution method; type: functional, organism-based
BJ [23] = assay: Cytostatic activity against human BJ cells after 72 hrs by MTT assay; type: ADME, cell-based; summary of the method: as §1
Staphylococcus aureus [24] = assay: Antimicrobial activity against methicillin-resistant Staphylococcus aureus MRSA 4591 up to 200 uM after 24 to 48 hrs by broth microdilution method; type: functional, organism-based
Nucleic Acid [25] = assay: Binding affinity to DNA (unknown origin) assessed as DNA intercalation by UV-visible spectrophotometry in presence of Co2+; type: nucleic-acid assay
CCRF-CEM [26] = assay: Cell cycle arrest in human CCRF-CEM cells assessed as accumulation at G2/M phase at IC50 after 24 hrs by propidium iodide staining-based flow cytometry; type: functional; summary of the method: as §2
[27] = Metal chelating activity of the compound assessed as formation of Ni2+ complex by UV-vis spectrometry; type: physicochemical
BJ [28] = assay: Selectivity index, ratio of IC50 for human BJ cells to IC50 for human CEM-DNR cells; type: functional
Candida tropicalis = assay: Antifungal activity against Candida tropicalis up to 200 uM after 24 to 48 hrs by broth microdilution method; type: functional, organism-based
CCRF-CEM [29] = assay: Induction of apoptosis in human CCRF-CEM cells assessed as inhibition of RNA synthesis at 5 times IC50 after 24 hrs by propidium iodide/BrU staining by flow cytometry; type: functional; parameters: scale not given: the % may be the effect or the level left
BJ [30] = assay: Selectivity index, ratio of IC50 for human BJ cells to IC50 for human K562-TAX cells; type: functional
Nucleic Acid [31] = assay: Binding affinity to DNA (unknown origin) assessed as DNA intercalation by UV-visible spectrophotometry in presence of Ni2+; type: nucleic-acid assay
MRC5 [32] = assay: Cytostatic activity against human MRC5 cells after 72 hrs by MTT assay; type: ADME, cell-based; details: MRC5, 72 h; summary of the method: as §1
CCRF-CEM [33] = assay: Cytostatic activity against human CCRF-CEM cells after 72 hrs by MTT assay; type: functional, cell-based; summary of the method: as §1
[34] = Metal chelating activity of the compound assessed as formation of Cr3+ complex by UV-vis spectrometry; type: physicochemical
CCRF-CEM [35] = assay: Induction of apoptosis in human CCRF-CEM cells assessed as inhibition of DNA synthesis at 5 times IC50 after 24 hrs by propidium iodide/BrdU staining by flow cytometry; type: functional; parameters: scale not given: the % may be the effect or the level left
CCRF-CEM [36] = assay: Induction of apoptosis in human CCRF-CEM cells assessed as apoptotic cells at 5 times IC50 after 24 hrs by propidium iodide staining-based flow cytometry; type: functional; summary of the method: as §2
BJ [37] = assay: Selectivity index, ratio of IC50 for human BJ cells to IC50 for human K562 cells; type: functional
Candida parapsilosis = assay: Antifungal activity against Candida parapsilosis up to 200 uM after 24 to 48 hrs by broth microdilution method; type: functional, organism-based

## O=C(N/N=C/c1cc(O)ccc1O)c1ccc2c3c(ccc2c1)N1Cc2c(ccc4cc(C(=O)N/N=C/c5cc(O)ccc5O)ccc24)N(C3)C1
Nucleic Acid [1]
  Activity: Active
[2]
  IC50: 2.59 µM
Escherichia coli [3]
  Activity: inactive
BJ [4]
  Ratio IC50: 29
[5]
  IC50: 0.26 µM
HCT-116 [6]
  Ratio IC50: 9.1
K562
  Ratio IC50: 8
CCRF-CEM [7]
  Activity: 50.15%
[8]
  IC50: 0.12 µM
CCRF-CEM [9]
  Activity: 48.47%
CCRF-CEM [10]
  Activity: 44.72%
CCRF-CEM [11]
  Activity: 20.46%
[12]
  Activity: Not Active
CCRF-CEM [13]
  Activity: 2.34%
BJ [14]
  Ratio IC50: 63.2
Nucleic Acid [15]
  Activity: inactive
Pseudomonas aeruginosa
  Activity: inactive
A549 [16]
  IC50: 0.17 µM
A549 [17]
  Ratio IC50: 20.9
MRC5 [18]
  Ratio IC50: 13.8
CEM-DNR
  Ratio IC50: 1.4
Enterococcus faecalis
  Activity: inactive
Escherichia coli [19]
  Activity: inactive
CCRF-CEM [20]
  Activity: 2.39%
HCT-116 [21]
  Ratio IC50: 29
Staphylococcus aureus [22]
  Activity: inactive
BJ [23]
  IC50: 6.55 µM
Staphylococcus aureus [24]
  Activity: inactive
Nucleic Acid [25]
  Activity: Active
CCRF-CEM [26]
  Activity: 17.9%
[27]
  Activity: Active
BJ [28]
  Ratio IC50: 1.4
Candida tropicalis
  Activity: inactive
CCRF-CEM [29]
  Activity: 43.16%
BJ [30]
  Ratio IC50: 13.8
Nucleic Acid [31]
  Activity: Active
MRC5 [32]
  IC50: 0.55 µM
CCRF-CEM [33]
  IC50: 0.06 µM
[34]
  Activity: Not Active
CCRF-CEM [35]
  Activity: 55.96%
CCRF-CEM [36]
  Activity: 9.74%
BJ [37]
  Ratio IC50: 8
Candida parapsilosis
  Activity: inactive

## COC(=O)c1ccc(O)c(/C=N/NC(=O)c2ccc3c4c(ccc3c2)N2Cc3c(ccc5cc(C(=O)N/N=C/c6cc(C(=O)OC)ccc6O)ccc35)N(C4)C2)c1
Nucleic Acid [1]
  Activity: Active
[2]
  IC50: 28.2 µM
Escherichia coli [3]
  Activity: inactive
BJ [4]
  Ratio IC50: 9.7
[5]
  IC50: 21.2 µM
HCT-116 [6]
  Ratio IC50: 8.9
K562
  Ratio IC50: 9.4
CCRF-CEM [7]
  Activity: 46.43%
[8]
  IC50: 9.47 µM
CCRF-CEM [9]
  Activity: 28.66%
CCRF-CEM [10]
  Activity: 38.54%
CCRF-CEM [11]
  Activity: 13.26%
[12]
  Activity: Not Active
CCRF-CEM [13]
  Activity: 1.19%
BJ [14]
  Ratio IC50: 16.3
Nucleic Acid [15]
  Activity: inactive
Pseudomonas aeruginosa
  Activity: inactive
A549 [16]
  IC50: 11.9 µM
A549 [17]
  Ratio IC50: 7.7
MRC5 [18]
  Ratio IC50: 4.3
CEM-DNR
  Ratio IC50: 3.2
Enterococcus faecalis
  Activity: inactive
Escherichia coli [19]
  Activity: inactive
CCRF-CEM [20]
  Activity: 0.86%
HCT-116 [21]
  Ratio IC50: 9.7
Staphylococcus aureus [22]
  Activity: inactive
BJ [23]
  IC50: 87.4 µM
Staphylococcus aureus [24]
  Activity: inactive
Nucleic Acid [25]
  Activity: Active
CCRF-CEM [26]
  Activity: 12.83%
[27]
  Activity: Active
BJ [28]
  Ratio IC50: 3.2
Candida tropicalis
  Activity: inactive
CCRF-CEM [29]
  Activity: 21.03%
BJ [30]
  Ratio IC50: 4.3
Nucleic Acid [31]
  Activity: Active
MRC5 [32]
  IC50: 95.4 µM
CCRF-CEM [33]
  IC50: 5.62 µM
[34]
  Activity: Not Active
CCRF-CEM [35]
  Activity: 54.61%
CCRF-CEM [36]
  Activity: 14.56%
BJ [37]
  Ratio IC50: 9.4
Candida parapsilosis
  Activity: inactive

From ChEMBL document CHEMBL3400013, “Synthesis and biological activity evaluation of hydrazone derivatives based on a Tröger's base skeleton” (Bioorg Med Chem, 2015)
